Drawing on ChEMBL document CHEMBL1148554, “Hydroxylated analogues of the orally active broad spectrum antifungal, Sch 51048 (1), and the discovery of posaconazole [Sch 56592; 2 or (S,S)-5]” (2006), this text covers MIC for eight compounds.

For one test, the system named is Aspergillus. Description: Antifungal activity against Aspergillus species. It counts as functional. The method in brief: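 Geometric mean MIC across 37 Aspergillus strains: 17 A. fumigatus, 11 A. flavus, 5 A. niger and 4 A. terreus.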
Another test relates to Candida albicans. Put plainly: Antifungal activity against Candida albicans. It is filed as functional. The method in brief: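 Geometric mean MIC across 26–30 C. albicans strains.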

Values after ≈ are worked out from the molar mass of the structure shown.

With `C[C@H]([C@@H](C)O)n1ncn(-c2ccc(N3CCN(c4ccc(OC[C@@H]5CO[C@@](Cn6cncn6)(c6ccc(F)cc6F)C5)cc4)CC3)cc2)c1=O`, the minimum inhibitory concentration (MIC) (commonly the lowest concentration found to suppress growth) is 0.09 µg/mL (≈ 0.131 µM) with Aspergillus and below 0.006 µg/mL in the test with Candida albicans.
Turning to `CC[C@H]([C@@H](C)O)n1ncn(-c2ccc(N3CCN(c4ccc(OC[C@@H]5CO[C@@](Cn6cncn6)(c6ccc(F)cc6F)C5)cc4)CC3)cc2)c1=O`, the minimum inhibitory concentration (MIC) with Aspergillus was below 0.077 µg/mL; in the test on Candida albicans, 0.014 µg/mL (≈ 0.02 µM).
For `C[C@H](O)[C@@H](C)n1ncn(-c2ccc(N3CCN(c4ccc(OC[C@@H]5CO[C@@](Cn6cncn6)(c6ccc(F)cc6F)C5)cc4)CC3)cc2)c1=O` the same measures were 0.08 µg/mL (≈ 0.116 µM) and 0.03 µg/mL (≈ 0.0437 µM).
The matching figures for `CC[C@H]([C@H](C)O)n1ncn(-c2ccc(N3CCN(c4ccc(OC[C@@H]5CO[C@@](Cn6cncn6)(c6ccc(F)cc6F)C5)cc4)CC3)cc2)c1=O`: below 0.09 µg/mL and 0.022 µg/mL (≈ 0.0314 µM).
For `C[C@@H](O)[C@H](C)n1ncn(-c2ccc(N3CCN(c4ccc(OC[C@@H]5CO[C@@](Cn6cncn6)(c6ccc(F)cc6F)C5)cc4)CC3)cc2)c1=O` the same measures were below 0.05 µg/mL and below 0.007 µg/mL.
As for `C[C@H](O)[C@H](C)n1ncn(-c2ccc(N3CCN(c4ccc(OC[C@@H]5CO[C@@](Cn6cncn6)(c6ccc(F)cc6F)C5)cc4)CC3)cc2)c1=O`, the MIC in the test on Aspergillus was found to be 0.06 µg/mL (≈ 0.0874 µM); in the test with Candida albicans it was 0.02 µg/mL (≈ 0.0291 µM).
The matching figures for `CC[C@@H]([C@@H](C)O)n1ncn(-c2ccc(N3CCN(c4ccc(OC[C@@H]5CO[C@@](Cn6cncn6)(c6ccc(F)cc6F)C5)cc4)CC3)cc2)c1=O` (mixture of isomers): below 0.086 µg/mL and 0.019 µg/mL.
For `CC[C@@H]([C@H](C)O)n1ncn(-c2ccc(N3CCN(c4ccc(OC[C@@H]5CO[C@@](Cn6cncn6)(c6ccc(F)cc6F)C5)cc4)CC3)cc2)c1=O` [POSACONAZOLE] the same measures were below 0.048 µg/mL and 0.018 µg/mL (≈ 0.0257 µM).
